Laboratory results reported in the array DNA melting data of Ke et al. (doi:10.1101/2024.01.08.574731).

Columns and labels:
[1] = folding enthalpy; higher = less favourable; fluorescence melt of hairpins on a sequencing array, two-state fit; conditions: sodium 0.088 M
Procedure, shortened: (§1)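 Library hairpins on a sequenced MiSeq flow cell carried annealed Cy3 and quencher oligos, and their Cy3 fluorescence was imaged in 50 mM Na-HEPES pH 8.0 with 25 mM NaCl, in 2.5 °C steps up to 60 °C. Signals were normalised to Cy3 before quenching and to control constructs. Melting temperature and folding enthalpy were obtained from bootstrapped two-state fits, combined by inverse-variance weighting across four replicates, and the fitted temperatures were then raised by 9.35 °C to match UV melts.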

[2] = melting temperature; fluorescence melt of hairpins on a sequencing array, two-state fit, raised by 9.35 °C to match UV melts; conditions: sodium 0.088 M
Procedure, shortened: as §1

Row | Sequence | folding enthalpy [1] [kcal/mol] | Tm [2] [°C]
1 | CGAACGGAAACGTATCG ((((((....))).))) | -19.2 | 36.1
2 | GATCCACCAGTGGATC ((((((....)))))) | -50.8 | 56.1
3 | GATTGGGGAAACCCGATC (((.(((....))).))) | -35 | 48.8
4 | GGTGTCGAAAGACCAACC ((((((....)))..))) | -15.3 | 37.5
5 | GCGTTCGAAAGAAGACGC ((((((....)))..))) | -31.8 | 46.9
6 | GCGCGAGCGAAAGCTCGC (((..(((....)))))) | -6.17 | 69.1
7 | GATCGCCACTGCGATC ((((((....)))))) | -42.9 | 65.3
8 | GCATACCGAAAGGTCTGC (((.(((....))).))) | -33.5 | 51.4
9 | GCATCTGGAAACGGATGC (((((.(....).))))) | -44.6 | 53.8
10 | CGTCACGGAAACGTCACG (((.(((....))).))) | -19.8 | 39.3
11 | GGATAGCGAAAGCTCTCC (((.(((....))).))) | -30.9 | 45.4
12 | GTGTTTCCGAAAGGACAC (((..(((....)))))) | -23.4 | 43.4
13 | GAAGGCGAAAGCCCTTC ((((((....))).))) | -15.3 | 52.1
14 | GGACGCGGAAACGCGCCC ((.((((....)))).)) | -18.6 | 61.8
15 | GCAGCCCGAAAGGGTGC (((.(((....)))))) | -20.6 | 64.4
16 | GTTGCACGAAAGTGAAAC (((.(((....))).))) | -31.5 | 51.8
17 | GCTGTGCCGAAAGGCAGC (((..(((....)))))) | -10.3 | 48.7
18 | GGTTTGAAAAAACC (((((....))))) | -25 | 46.3
19 | GCGATTGTCGC ((((...)))) | -19.6 | 48.2
20 | GCTTCGGAAACGAAGC ((((((....)))))) | -36.3 | 67.8
21 | GCAATGCGAAAGCACTGC (((.(((....))).))) | -36.8 | 51.6
22 | CGAGCGGAAACGCTTTCG ((((((....)))..))) | -11.8 | 30.4
23 | GATCCCCACGGGGATC ((((((....)))))) | -36.2 | 66.4

Row | Sequence | folding enthalpy [1] [kcal/mol] | Tm [2] [°C]
24 | GCACTAGGAAACTGGTGC ((((.((....)).)))) | -34.5 | 52.9
25 | GTCGCCGGAAACGACGAC ((((.((....)).)))) | -43.5 | 57.5
26 | GATCGTAGAGACGATC ((((((....)))))) | -25.4 | 51.9
27 | GCGTGTGGAAACATACGC ((((.((....)).)))) | -39 | 58.8
28 | GATTCCGAAAGGAGCATC ((((((....)))..))) | -11.6 | 27.3
29 | GTGGTGACGAAAGTCCAC (((..(((....)))))) | -19 | 45.6
30 | GCTGGGCGAAAGCCACGC ((..(((....)))..)) | -15.6 | 48
31 | GGAAAGGGAAACCTTTTC (.(((((....))))).) | -24.3 | 37.6
32 | GTCTCCGAAAGGATGGAC ((((((....)))..))) | -17.6 | 35.2
33 | GACAGGGGAAACCCCATC ((..(((....)))..)) | -13.2 | 27.1
34 | CGTCTCCGGAAACGGACG (((..(((....)))))) | -14.7 | 37.8
35 | GTGCCCGAAAGGGCCCAC ((((((....)))..))) | -5.79 | 41
36 | GCGATTGCGAAAGCACGC (((..(((....)))))) | -20.1 | 51.4
37 | GCGCAGGGAAACTTGCGC (((((.(....).))))) | -43.4 | 60.2
38 | GTGGTCGAAAGACGTCAC ((((((....)))..))) | -13.5 | 36.2
39 | GATCGACGGGTCGATC ((((((....)))))) | -46 | 63.3
40 | GCCACGCGAAAGCGATGC ((..(((....)))..)) | -12.7 | 43.3
41 | GTCGACGAAAGTCCTGAC ((((((....)))..))) | -12.9 | 31.6
42 | GATCTCCACCGAGATC ((((((....)))))) | -37.2 | 51.9
43 | GCTAGACCGAAAGGTAGC (((..(((....)))))) | -19.2 | 44.1
44 | GATCGAGCCATCGATC ((((((....)))))) | -39.7 | 59.2
45 | GCTACGCGAAAGCAGAGC (((..((....))..))) | -18.7 | 48.4
46 | GAGCATGGAAACATACTC (((.(((....))).))) | -26.1 | 35.6

Row | Sequence | folding enthalpy [1] [kcal/mol] | Tm [2] [°C]
47 | GCTTGGCGAAAGCCCAGC (((.(((....))).))) | -36.6 | 51.2
48 | GTAGGGGGAAACTCCTAC (((((.(....).))))) | -28.5 | 47.2
49 | GTTACCGAAAGGTTGAAC ((((((....)))..))) | -12.8 | 29.2
50 | GCAAGGCGAAAGCGTGGC ((.(.((....)).).)) | -20.2 | 46.9
51 | GAGGGGCCGAAAGGCCTC (((..(((....)))))) | -7.41 | 46.4
52 | GCTTCGCGAAAGCGCCGC ((..(((....)))..)) | -12.2 | 44.7
53 | GCCCGGCGAAAGCCTAGC ((..(((....)))..)) | -13.8 | 27.2
54 | GACCACGGAAACGTGACC (..((((....))))..) | -8.43 | 29.2
55 | GTGAACGAAAGTTCTCAC ((((((....)))..))) | -14.3 | 35
56 | GCGACTAGTCGC ((((....)))) | -28.9 | 65.2
57 | GGTCCGCGAAAGCGAACC (((.(((....))).))) | -28.1 | 57.5
58 | GATCCGCGCACGGATC ((((((....)))))) | -39.2 | 59.1
59 | GACGTGGAAACACGTC ((((((....)))))) | -33.4 | 67.6
60 | GCCCTTTCGAAAGAAGGC (((..(((....)))))) | -33.3 | 37.6
61 | GGACCCGAAAGGGTTCC ((((((....))).))) | -16.8 | 59.7
62 | GAATGAGGAAACTTATTC ((((.((....)).)))) | -20.4 | 29.6
63 | GTTTCAGGAAACCGAAAC (((((.(....).))))) | -30 | 37.4
64 | GGTTCGGGAAACCGAACC (((((((....))))))) | -38.2 | 69.2
65 | GCTATCGAAAGATTAGC ((((((....))).))) | -26.1 | 42.7
66 | GTTGTCGAAAGACGCAAC ((((((....)))..))) | -9.32 | 31.9
67 | GCACTCGGAAACGAGCGC ((.((((....)))).)) | -38.9 | 55.2
68 | GGTTACGGAAACGTAGTC (..((((....))))..) | -12.7 | 25.7
69 | GCCTTGCGAAAGCTTGGC (((..((....))..))) | -20.9 | 60
